From ChEMBL document CHEMBL2417508, “Synthesis and evaluation of a 125I-labeled iminodihydroquinoline-derived tracer for imaging of voltage-gated sodium channels” (Bioorg Med Chem Lett, 2013)

Tests used:
[1] = Inhibition of voltage-gated sodium channel in rat brain homogenate; assay type: tissue-based
Outline: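 Radioligand displacement of [3H]batrachotoxin binding was measured in rat brain homogenates, and IC50 was derived.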

[2] = target: Sodium channel protein type 2 subunit alpha (Rattus norvegicus, UniProt P04775); experiment: Inhibition of rat brain voltage-gated sodium channel subunit alpha Nav1.2-mediated current expressed in CHO cells; assay type: cell-based
[3] = Binding affinity to voltage-gated sodium channel in rat brain synaptosomal membranes; assay type: cell membranes
Rattus norvegicus = species: Rattus norvegicus; experiment: Binding affinity to voltage-gated sodium channel in rat brain synaptosomal membranes relative to control; assay type: cell membranes

Chain of Sodium channel protein type 2 subunit alpha (P04775 whole entry): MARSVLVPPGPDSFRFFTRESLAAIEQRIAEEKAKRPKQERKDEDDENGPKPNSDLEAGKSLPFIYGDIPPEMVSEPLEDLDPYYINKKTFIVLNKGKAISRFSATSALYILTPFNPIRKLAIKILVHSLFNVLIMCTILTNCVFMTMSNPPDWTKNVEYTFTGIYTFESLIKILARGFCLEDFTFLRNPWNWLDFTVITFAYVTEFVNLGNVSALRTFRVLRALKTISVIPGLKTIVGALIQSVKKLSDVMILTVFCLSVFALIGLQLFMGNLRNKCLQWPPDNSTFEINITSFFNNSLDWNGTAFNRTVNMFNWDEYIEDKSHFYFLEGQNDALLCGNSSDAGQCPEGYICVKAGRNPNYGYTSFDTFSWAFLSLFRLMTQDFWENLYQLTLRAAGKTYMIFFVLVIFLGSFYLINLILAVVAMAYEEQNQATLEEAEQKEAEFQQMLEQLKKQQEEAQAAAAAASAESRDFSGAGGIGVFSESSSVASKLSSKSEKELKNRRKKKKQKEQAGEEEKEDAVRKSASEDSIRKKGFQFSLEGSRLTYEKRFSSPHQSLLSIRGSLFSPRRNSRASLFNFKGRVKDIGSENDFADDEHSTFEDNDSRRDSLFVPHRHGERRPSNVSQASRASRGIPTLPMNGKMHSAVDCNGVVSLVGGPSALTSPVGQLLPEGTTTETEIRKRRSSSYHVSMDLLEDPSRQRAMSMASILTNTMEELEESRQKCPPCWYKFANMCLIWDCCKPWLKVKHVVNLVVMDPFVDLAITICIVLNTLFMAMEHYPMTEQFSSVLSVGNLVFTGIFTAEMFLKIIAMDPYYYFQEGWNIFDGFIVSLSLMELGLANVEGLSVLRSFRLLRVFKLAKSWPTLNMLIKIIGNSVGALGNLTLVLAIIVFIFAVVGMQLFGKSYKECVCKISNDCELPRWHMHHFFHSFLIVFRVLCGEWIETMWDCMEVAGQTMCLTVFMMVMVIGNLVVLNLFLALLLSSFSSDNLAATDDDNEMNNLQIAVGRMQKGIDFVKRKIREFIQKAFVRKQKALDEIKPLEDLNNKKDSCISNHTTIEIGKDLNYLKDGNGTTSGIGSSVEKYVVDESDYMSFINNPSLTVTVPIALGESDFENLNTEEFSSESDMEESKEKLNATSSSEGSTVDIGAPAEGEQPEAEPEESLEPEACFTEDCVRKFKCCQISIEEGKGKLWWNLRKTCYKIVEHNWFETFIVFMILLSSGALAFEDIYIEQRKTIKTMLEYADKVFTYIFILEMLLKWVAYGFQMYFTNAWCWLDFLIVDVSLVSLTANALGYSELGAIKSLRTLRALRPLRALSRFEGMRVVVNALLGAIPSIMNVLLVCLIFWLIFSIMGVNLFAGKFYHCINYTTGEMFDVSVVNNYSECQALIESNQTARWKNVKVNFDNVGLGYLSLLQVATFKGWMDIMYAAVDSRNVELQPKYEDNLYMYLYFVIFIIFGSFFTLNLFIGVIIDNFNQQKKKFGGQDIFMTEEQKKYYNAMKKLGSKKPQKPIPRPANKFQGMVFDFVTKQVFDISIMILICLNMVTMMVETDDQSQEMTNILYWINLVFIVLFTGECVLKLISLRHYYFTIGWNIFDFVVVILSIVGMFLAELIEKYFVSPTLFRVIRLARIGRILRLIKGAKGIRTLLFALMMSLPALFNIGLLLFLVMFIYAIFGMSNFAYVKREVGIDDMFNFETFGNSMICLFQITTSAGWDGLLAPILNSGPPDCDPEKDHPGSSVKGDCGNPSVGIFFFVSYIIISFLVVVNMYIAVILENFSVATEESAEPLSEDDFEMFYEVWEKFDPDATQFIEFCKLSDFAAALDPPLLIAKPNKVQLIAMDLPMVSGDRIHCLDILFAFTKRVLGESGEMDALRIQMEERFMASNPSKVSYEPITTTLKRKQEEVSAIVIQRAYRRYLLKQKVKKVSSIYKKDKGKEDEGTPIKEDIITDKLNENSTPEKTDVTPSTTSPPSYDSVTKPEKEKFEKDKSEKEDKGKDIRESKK

Work on CCCCC/N=c1\ccn(Cc2ccccc2)c2cc(Cl)ccc12 yielded an IC50 [1] of 8.1 nM, an IC50 [2] of 9 nM and a Kd [3] of 2.2 nM. For the same compound, the Bmax (Rattus norvegicus) was 5.4 pmol/mg.
